# This is a sample that favours compounds with a hit; in the whole collection about 2.6% have one here.
# F508del corr – F508del CFTR correction, initial screen, CFBE line, single point. AID 720511, 2013. CFBE cells, YFP halide quenching; stimulated with forskolin plus potentiator P3; % fluorescence drop versus neutral controls. activity (quench increase), % at 7.58 µM. actives 0.36% (n = 350,000);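 active means mean added fluorescence quench of at least 8% versus neutral control, with both replicates also reaching 8%; inconclusive means only one of the mean or replicate conditions met; inactive means mean below 8% and not both replicates reaching 8%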;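 further: cells transiently co-express mutant CFTR-F508del with the halide-sensitive YFP; corrector assay measuring rescue of mutant channel to the surface after 24 h compound exposure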
# miR122 inh – miR-122 Renilla sensor signal increase in Huh7, primary screen, miR-122 inhibitor project, cell-based, single point, plate reader. activation (reporter increase), % at 12.5 µM. actives 0.3% (n = 340,000). Huh7 miR-122 Renilla luciferase sensor, 48 h; neutral wells = 0, positive control = 100;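 active means mean replicate activation score at least 90 and every replicate individually at or above 90; inconclusive means only one of the two criteria met; inactive means neither criterion met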;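 further: higher luciferase means less miR-122 activity so hits act as miR-122 inhibitors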
# ERAP1 HTS inh – human ERAP1 aminopeptidase inhibitors, primary screen, biochemical, single point, plate reader. inhibition, % at 10.7 µM. AID 652197, 2013. recombinant ERAP1, Leu-AMC fluorescence, 60 min. actives 0.15% (n = 340,000);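 active means mean replicate inhibition of at least 30%, or all replicates individually reaching that 30% level; inactive means mean below 30% and not every replicate reaching it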;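 further: 0% = neutral control wells and 100% = L-leucinethiol positive control wells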
# E-selectin induc – E-selectin induction in HUVECs, primary screen, imaging, HUVEC, immunofluorescence imaging, single point; activation, % at 7.58 µM; normalized: neutral wells 0, TNF-alpha wells 100; P16581; actives 0.37% (n = 260,000); AID 686992, 2013;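 active means mean E-selectin-positive cell signal at least 10% of the positive control, reached in at least 60% of replicates, without over 20% cell loss; inconclusive means no rule given, readout overlaps actives, possibly toxicity-flagged; inactive means the rest, including those meeting only one limit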
#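 Test system – human umbilical vein endothelial cells (HUVEC), E-selectin induction · Input – 3,000 HUVEC seeded per well · Buffer or medium – EGM-2, gelatin · Compound dosing – single-point compound dose · Detection – immunofluorescence imaging · Measure – percent E-selectin-positive cells · Controls – TNF-alpha high, DMSO low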
# DENV2 CPE rescue – inhibitors of DENV2 cytopathic effect, primary screen, cell-based, plate reader, single concentration. actives 1.7% (n = 350,000). AID 651640, 2012. CPE inhibition, % at 9.99 µM. DENV2-infected cells, cytopathic effect rescue; in the data active means CPE inhibition above about 20%, passing the limit was not always enough; inconclusive means no clear call, values can overlap the other calls; tested in BHK-21 cells;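 further: 0% = median of neutral control wells and 100% = median of positive control wells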
# GSIS activator – GLuc luminescence reporter in INS-1E cells, primary screen for activators of glucose-dependent secretion of insulin; activation, % at 16.6 µM; actives 0.61% (n = 370,000); INS-1E GLuc reporter insulin secretion, 2-3 h; AID 743287, 2014;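 active means lowest replicate activation of at least 40%, so every replicate reaches that level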;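 further: 0% = median of neutral control wells and 100% = median of IBMX positive control wells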
# * = called active by the depositor; ? = inconclusive; · = not tested or not shown; [ ] = dose if it differs, or a comment.
SMILES,F508del corr,miR122 inh,ERAP1 HTS inh,E-selectin induc,DENV2 CPE rescue,GSIS activator
CC(C)NC(=O)Nc1ccc2c(c1)CC(=O)N([C@H](C)CO)C[C@@H](C)[C@H](CN(C)Cc1ccc(C(=O)O)cc1)O2,-0.1,-1.2[16.7 µM],1.9,-2.3,?,17.1
C[C@H]1CCCCO[C@H](CN(C)C(=O)CCC(F)(F)F)[C@@H](C)CN([C@@H](C)CO)C(=O)c2cc(N(C)C)ccc2O1,-1.3,-3.7[16.7 µM],-2.7,-0.2,-9.3,2.3
CCC(=O)Nc1ccc2c(c1)OC[C@H](C)N(C(=O)C1CC1)C[C@@H](C)[C@@H](OC)CN(C)C2=O,-1.2,-12.3[16.7 µM],·,0.1,-3.6,-4.7
CO[C@H]1CN(C)C(=O)c2cc(NC(C)=O)ccc2OC[C@H](C)N(CC2CCCCC2)C[C@@H]1C,-0.5,-1.6[16.7 µM],·,0.0,·,4.7
Cc1ccccc1-c1ccc([C@@H]2[C@@H](CO)N3CCCCN(CC4CC4)C[C@H]23)cc1,-0.2,6.4[16.7 µM],-2.0,0.1,52.2*,-9.4
C[C@H](CO)N1C[C@H](C)[C@@H](CN(C)C(=O)Nc2ccc3c(c2)OCO3)Oc2c(NS(=O)(=O)c3cn(C)cn3)cccc2C1=O,0.2,-5.3[16.7 µM],-2.0,-8.6,8.5,1.2
C[C@H]1CN(C)C(=O)c2ccccc2O[C@H]1CN(C)S(C)(=O)=O,·,·,·,·,·,8.5
C[C@@H]1CN([C@@H](C)CO)C(=O)Cc2cc(NC(=O)Nc3ccc(C(F)(F)F)cc3)ccc2O[C@H]1CN(C)C(=O)Nc1ccccc1,9.3*,-1.6[16.7 µM],3.7,-0.3,1.2,-11.3
CCNC(=O)C[C@@H]1CC[C@H]2[C@@H](COc3ccc(NC(=O)Nc4cccc(OC)c4)cc3C(=O)N2C)O1,2.2,-10.0[16.7 µM],·,0.1,0.5,4.2
Cc1ccc(S(=O)(=O)NCC[C@H]2CC[C@H](NC(=O)Nc3cccc(F)c3)[C@@H](CO)O2)cc1,-1.5,·,-4.5,0.1,-1.1,-6.3
COCCCNC(=O)C[C@@H]1C[C@@]2(C(=O)OC)CC(C)(C)CC=C2N(Cc2ccco2)C1=O,2.3,·,0.6,-0.1,20.9*,4.3
Cc1c(Cl)cnc(NC(=O)COC(=O)Cc2coc3ccc4ccccc4c23)c1Cl,·,-3.4,-1.9,·,86.0*,-24.9
CCCCC1C(=O)N(c2ccccc2)N(c2ccc(O)cc2)C1=O (stereo unspecified),4.0,-29.6,-2.6,152.0*,-1.1,·
CN(C)C(=O)c1cccc(-c2ccc([C@@H]3[C@@H](C#N)N(C(=O)C4CCC4)[C@@H]3CO)cc2)c1,1.2,·,1.5,1.4,25.9*,18.1
Cc1noc(C)c1NC(=O)N(C)C[C@@H]1Oc2ccc(NS(C)(=O)=O)cc2CC(=O)N([C@@H](C)CO)C[C@@H]1C,1.0,3.9[16.7 µM],·,-10.2,-3.8,21.6
COCC(=O)Nc1ccc2c(c1)[C@H]1C[C@H](CC(=O)NCc3ccccc3F)O[C@@H](CO)[C@H]1O2,2.6,2.4[16.7 µM],-4.1,0.4,-4.3,1.6
Cc1ccc(S(=O)(=O)Nc2cccc3c2O[C@@H](CN(C)C(=O)NC(C)C)[C@H](C)CN([C@@H](C)CO)C3=O)cc1,-1.5,6.6[16.7 µM],0.1,0.9,6.8,9.6
Cc1nc(NCc2cccnc2)c2c3c(sc2n1)CCCC3,12.2*,-0.7,-3.5,·,13.3,-8.2
O=S(=O)(NCC1CCCO1)c1ccc(Cl)c(C(F)(F)F)c1 (stereo unspecified),·,154.5*,·,·,·,4.7
Cc1ccc(/C(=N/Nc2ncnc3ccccc23)C(=O)O)cc1,1.0,0.6,1.6,51.3*,-3.3,3.6
CN1c2ccc(Br)cc2[C@H]2[C@H](CCN2S(=O)(=O)c2ccccc2)[C@H]1CO,1.8,10.5[16.7 µM],-2.8,0.6,-0.5,-10.3
CN(C)CC#Cc1cccc(-c2nc(C(=O)N3CCN(Cc4ccccc4)CC3)cc3c2[C@H](CCO)N(S(=O)C(C)(C)C)C3)c1 (stereo partly specified),0.9,·,0.0,·,15.9,·
Cc1ccc(NS(=O)(=O)c2ccc(-c3cnc(C4CC4)o3)cc2)cc1,6.5,?,-0.8,·,-1.5,-0.5
C#CCOCCOCCOCCNc1nc(N2CCOCC2)nc(N2CCN(C(=O)[C@H](CCCCN)n3cc([C@@H](N)C(C)CC)nn3)CC2)n1 (stereo partly specified),-1.1,6.4,-8.3,0.0,?,8.0
CCC(=O)N1CC2(C1)[C@H](c1ccccc1)[C@H](CO)N2C(=O)c1cccnc1,-1.4,·,-1.9,-0.2,23.9*,15.1
SMILES,F508del corr,miR122 inh,ERAP1 HTS inh,E-selectin induc,DENV2 CPE rescue,GSIS activator
COc1ccc(F)cc1S(=O)(=O)NC1CCCCCC1,·,104.7*,·,·,·,·
C[C@@H]1CN([C@@H](C)CO)C(=O)c2cc(NC(=O)CCC(F)(F)F)ccc2O[C@@H]1CN(C)S(=O)(=O)c1ccccc1,-2.1,23.9[16.7 µM],0.3,-0.4,5.2,0.4
C[C@@H]1CN([C@@H](C)CO)C(=O)c2cc(NC(=O)CCCN(C)C)ccc2O[C@@H](C)CCCCO[C@@H]1CN(C)S(=O)(=O)c1ccc(F)cc1,1.0,9.9[16.7 µM],0.7,-0.3,43.5*,-9.2
C#CCOCCOCCOCCNc1nc(N2CCN(C(=O)[C@H](CCCN=C(N)N)n3cc(C(N)[C@@H](C)CC)nn3)CC2)nc(N2CCN(C(=O)[C@H](CC(N)=O)n3cc([C@@H](N)CC(N)=O)nn3)CC2)n1 (stereo partly specified),-2.9,-4.5,-2.1,0.0,-5.2,25.0
COc1cc2sc3ccc(C#Cc4ccccn4)cc3c(=O)c2cc1OC,0.9,-4.1,1.8,-0.1,22.5*,0.8
NC(=O)c1cccc(-c2csc(C(O)c3cccc(Cl)c3)n2)c1 (stereo unspecified),0.6,·,-0.2,0.1,3.5,-3.6
CC(=O)O[C@H]1C(=O)[C@@]2(C)C([C@H](OC(=O)c3ccccc3)[C@]3(O)C[C@H](OC(=O)[C@H](O)[C@@H](NC(=O)c4ccccc4)c4ccccc4)C(C)=C1C3(C)C)[C@]1(OC(C)=O)CO[C@@H]1C[C@H]2O (stereo partly specified),17.9*,1.2,-1.2,·,-8.4,-4.3
C[C@H]1CN([C@@H](C)CO)C(=O)Cc2cc(NC(=O)Nc3ccc(F)cc3)ccc2O[C@H]1CN(C)Cc1ccc(C(=O)O)cc1,-3.1,-7.9[16.7 µM],-8.5,-4.4,17.8,-6.0
O=C1N/C(=N\N=C\c2cccs2)SC1Cc1cccc(Cl)c1 (stereo unspecified),·,·,·,0.3,·,85.7*
CC(=O)c1cccc(NS(=O)(=O)c2ccc3c(c2)oc(=O)n3C)c1,·,207.9*,·,·,·,·
C[C@@H]1CN([C@@H](C)CO)C(=O)Cc2cc(NC(=O)Nc3ccccc3)ccc2O[C@@H]1CN(C)C(=O)Nc1ccc(F)cc1,-2.6,-0.2[16.7 µM],1.8,0.0,39.9*,-4.8
CC(=O)Nc1ccc2c(c1)C(=O)N(C)C[C@@H](C)[C@@H](CN(C)C(=O)OC(C)(C)C)O2,·,·,·,·,·,33.7
C[C@@H]1CN([C@H](C)CO)C(=O)c2cc(NC(=O)Cc3ccccc3)ccc2O[C@@H](C)CCCCO[C@H]1CN(C)C(=O)c1ccccc1,-1.4,5.1[16.7 µM],0.8,-0.2,-6.6,-15.7
Cc1noc(C)c1NC(=O)N(C)C[C@H]1Oc2ccc(NC(=O)Cn3cnnn3)cc2C(=O)N([C@H](C)CO)C[C@H]1C,-1.7,0.0[16.7 µM],-0.5,-6.6,-8.9,4.9
C[C@@H]1CCCCO[C@@H](CN(C)C(=O)c2ccccc2)[C@H](C)CN([C@@H](C)CO)C(=O)c2cc(NC(=O)C3CCCCC3)ccc2O1,-0.4,-12.9[16.7 µM],-0.1,0.2,71.3*,-5.5
O=C(CCc1nnc(Cc2c[nH]c3ccccc23)o1)NC1CCCC1,1.1,-4.6,-4.4,-0.1,6.2,7.4
COc1ccc(NC(=O)Nc2ccc3c(c2)[C@@H]2C[C@H](CC(=O)NCc4ccccc4F)O[C@@H](CO)[C@@H]2O3)cc1,3.3,4.0[16.7 µM],1.4,3.9,-2.3,-1.7

# Assay outcomes: PubChem BioAssay, Broad Institute
